Experimental data taken from ChEMBL document CHEMBL4251599, “Synthesis and biological evaluation of coumarin derivatives containing imidazole skeleton as potential antibacterial agents” (Eur J Med Chem, 2018).
In brackets after ≈: the same amount, converted by molar mass.

Columns and labels:
Flavobacterium columnare [1] = experiment: Antibacterial activity against Flavobacterium columnare FC-G1 after 24 hrs by two fold serial dilution method; format: functional; settings: FC-G1, 24 h
In short: (§1)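 Broth two-fold serial dilution per CLSI, in nutrient broth. Inoculum from 24 h cultures at 28 ± 1 °C, adjusted in saline to 1×10^7-2×10^7 cfu/mL, then diluted to 1×10^5-2×10^5 cfu/mL. Test range 256 down to 0.50 µM and lower. Tubes held 24 h at 28 ± 1 °C. MIC read visually. Enrofloxacin and norfloxacin served as standards.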

Escherichia coli [2] = experiment: Antibacterial activity against Escherichia coli ATCC 35150 after 24 hrs by two fold serial dilution method; format: functional; settings: ATCC 35150, 24 h; in short: as §1
Streptococcus agalactiae [3] = experiment: Antibacterial activity against Streptococcus agalactiae WB1445 after 24 hrs by two fold serial dilution method; format: functional; settings: WB1445, 24 h; in short: as §1
Staphylococcus aureus [4] = experiment: Antibacterial activity against Staphylococcus aureus ATCC 29213 after 24 hrs by two fold serial dilution method; format: functional; settings: ATCC 29213, 24 h; in short: as §1
Flavobacterium columnare [5] = experiment: Bactericidal activity against Flavobacterium columnare FC-G1 incubated for 24 hrs followed by re-plating on nutrient agar and measured after overnight incubation by two fold serial dilution method; format: functional; settings: FC-G1, 24 h
In short: (§2)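 After the MIC read, 100 µl from every tube without visible growth was spread on nutrient agar lacking compound. Plates were incubated overnight at 28 ± 1 °C. MBC was taken as the lowest concentration killing >99.9% of the initial population, seen as no growth on agar.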

Escherichia coli [6] = experiment: Bactericidal activity against Escherichia coli ATCC 35150 incubated for 24 hrs followed by re-plating on nutrient agar and measured after overnight incubation by two fold serial dilution method; format: functional; settings: ATCC 35150, 24 h; in short: as §2
Streptococcus agalactiae [7] = experiment: Bactericidal activity against Streptococcus agalactiae WB1445 incubated for 24 hrs followed by re-plating on nutrient agar and measured after overnight incubation by two fold serial dilution method; format: functional; settings: WB1445, 24 h; in short: as §2
Staphylococcus aureus [8] = experiment: Bactericidal activity against Staphylococcus aureus ATCC 29213 incubated for 24 hrs followed by re-plating on nutrient agar and measured after overnight incubation by two fold serial dilution method; format: functional; settings: ATCC 29213, 24 h; in short: as §2
[9] = Inhibition of Escherichia coli ATCC 35150 FabI in presence of t-O-NAC and NADH up to 1 min by spectrophotometric analysis
In short: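 Recombinant His-tagged FabI, expressed in E. coli BL21(DE3) and purified on Ni-NTA, was used at 20 µL of 100 µg/mL stock in 0.1 M PBS-DTT. Compounds were tested at 128-1 µM with 10 µL of 4 mM t-O-NAC, and 20 µL of 2 mM NADH started the reaction. NADH oxidation was followed at 340 nm for 1 min. IC50 came from dose-response plots.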

[10] = biological target: T1, Enoyl-(Acyl-carrier-protein) reductase II (Streptococcus agalactiae serotype V (strain ATCC BAA-611 / 2603 V/R), UniProt Q8E1K8); experiment: Inhibition of Streptococcus agalactiae WB1445 FabK in presence of t-O-NAC and NADH up to 1 min by spectrophotometric analysis
T1 sequence (Q8E1K8 whole entry): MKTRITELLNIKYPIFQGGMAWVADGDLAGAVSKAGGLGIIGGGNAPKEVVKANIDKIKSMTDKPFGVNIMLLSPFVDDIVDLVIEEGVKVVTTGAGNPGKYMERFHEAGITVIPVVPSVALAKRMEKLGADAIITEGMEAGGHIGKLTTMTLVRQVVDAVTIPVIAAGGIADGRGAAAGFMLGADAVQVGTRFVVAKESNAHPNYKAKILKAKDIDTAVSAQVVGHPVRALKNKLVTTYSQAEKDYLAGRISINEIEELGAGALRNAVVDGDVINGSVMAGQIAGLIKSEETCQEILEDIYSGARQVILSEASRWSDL
In short: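 Recombinant His-tagged FabK (20 µL of 150 µg/mL stock) was assayed in 100 µL of 0.1 M ADA-DTT, pH 6.5, against compounds at 128-1 µM, with 10 µL of 4 mM t-O-NAC. Addition of 20 µL of 2 mM NADH started the reaction. Absorbance at 340 nm was read for 1 min. IC50 was estimated from dose-response curves.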

Structure (SMILES) | MIC (Flavobacterium columnare [1]) | MIC (Escherichia coli [2]) | MIC (Streptococcus agalactiae [3]) | MIC (Staphylococcus aureus [4]) | IC50 [9] | IC50 [10] | MBC (Flavobacterium columnare [5]) | MBC (Escherichia coli [6]) | MBC (Streptococcus agalactiae [7]) | MBC (Staphylococcus aureus [8])
Cc1nccn1CCCCOc1ccc2ccc(=O)oc2c1 | > 256 µM | 64 µM (≈ 19.1 µg/mL) | > 256 µM | 256 µM (≈ 76.4 µg/mL) | 4.46 µM | > 256 µM | > 256 µM | 256 µM (≈ 76.4 µg/mL) | > 256 µM | 256 µM (≈ 76.4 µg/mL)
Cc1nccn1CCCCCCCCCCOc1ccc2ccc(=O)oc2c1 | 8 µM (≈ 3.06 µg/mL) | > 256 µM | 8 µM (≈ 3.06 µg/mL) | 64 µM (≈ 24.5 µg/mL) | 108 µM | 4.21 µM | 16 µM (≈ 6.12 µg/mL) | > 256 µM | 16 µM (≈ 6.12 µg/mL) | 128 µM (≈ 49 µg/mL)
Cc1nccn1CCCCCCCCOc1ccc2ccc(=O)oc2c1 | 2 µM (≈ 0.709 µg/mL) | > 256 µM | 4 µM (≈ 1.42 µg/mL) | 16 µM (≈ 5.67 µg/mL) | 112 µM | 1.13 µM | 8 µM (≈ 2.84 µg/mL) | > 256 µM | 16 µM (≈ 5.67 µg/mL) | 128 µM (≈ 45.4 µg/mL)
O=c1ccc2ccc(OCCCCCCCCCCn3ccnc3)cc2o1 | 16 µM (≈ 5.9 µg/mL) | > 256 µM | 8 µM (≈ 2.95 µg/mL) | 64 µM (≈ 23.6 µg/mL) | > 256 µM | 5.03 µM | 16 µM (≈ 5.9 µg/mL) | > 256 µM | 16 µM (≈ 5.9 µg/mL) | 128 µM (≈ 47.2 µg/mL)
Cc1cn(CCCCCCCCCCOc2ccc3ccc(=O)oc3c2)cn1 | 16 µM (≈ 6.12 µg/mL) | > 256 µM | 8 µM (≈ 3.06 µg/mL) | 32 µM (≈ 12.2 µg/mL) | 115 µM | 4.37 µM | 16 µM (≈ 6.12 µg/mL) | > 256 µM | 16 µM (≈ 6.12 µg/mL) | 128 µM (≈ 49 µg/mL)

Further compounds by falling MIC (Flavobacterium columnare [1]), results first:

MIC (Flavobacterium columnare [1]) | MIC (Escherichia coli [2]) | MIC (Streptococcus agalactiae [3]) | MIC (Staphylococcus aureus [4]) | IC50 [9] | IC50 [10] | Structure (SMILES) | MBC (Flavobacterium columnare [5]) | MBC (Escherichia coli [6]) | MBC (Streptococcus agalactiae [7]) | MBC (Staphylococcus aureus [8])
32 µM (≈ 10.4 µg/mL) | 16 µM (≈ 5.22 µg/mL) | 128 µM (≈ 41.8 µg/mL) | 32 µM (≈ 10.4 µg/mL) | 1.35 µM | 3.59 µM | Cc1cn(CCCCCCOc2ccc3ccc(=O)oc3c2)cn1 | 128 µM (≈ 41.8 µg/mL) | 64 µM (≈ 20.9 µg/mL) | 256 µM (≈ 83.6 µg/mL) | 128 µM (≈ 41.8 µg/mL)
4 µM (≈ 1.42 µg/mL) | > 256 µM | 4 µM (≈ 1.42 µg/mL) | 8 µM (≈ 2.84 µg/mL) | 117 µM | 1.75 µM | Cc1cn(CCCCCCCCOc2ccc3ccc(=O)oc3c2)cn1 | 8 µM (≈ 2.84 µg/mL) | > 256 µM | 16 µM (≈ 5.67 µg/mL) | 64 µM (≈ 22.7 µg/mL)
4 µM (≈ 1.36 µg/mL) | > 256 µM | 8 µM (≈ 2.72 µg/mL) | 16 µM (≈ 5.45 µg/mL) | 158 µM | 2.74 µM | O=c1ccc2ccc(OCCCCCCCCn3ccnc3)cc2o1 | 8 µM (≈ 2.72 µg/mL) | > 256 µM | 16 µM (≈ 5.45 µg/mL) | 128 µM (≈ 43.6 µg/mL)
